{"source": "PubChem BioAssay AID2052", "about": "(NMMLSC, 2009)", "note": "Screen size: about 330,000 compounds; about 220 (0.067%) were called active.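 How the source made its calls: active means response, share of CD8 T cells binding vesicles, and their 90th percentile fluorescence all below set limits (cut at about 80% in these data, passing the limit was not always enough); inactive means the rest, inconclusive results apart.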 The full list was thinned out, with actives kept by preference. Non-standard residues stand in square brackets, D forms with d. Residues, ends and D or L forms follow the SMILES beside them. ξ: configuration not given here. ξV = CC(C)C(N)C(=O)O"}
{"test": "murine CD8 T cell vesicle adhesion modulation – mouse 2C CD8+ T cells, flow cytometry, primary screen (AID 2052);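 on double positive events: binding gate set so that unloaded-vesicle control wells show 10% double positive cells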;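 on response (vesicle binding): values below 100% mean blocked vesicle binding to the CD8+ T cells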", "details": "2C CD8+ T cell-vesicle binding, at 7 µM, stronger effect = lower value; double positive events: measured here: CD8+ vesicle-bound cell fraction", "in_short": "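Material: murine 2C transgenic CD8+ T lymphocytes / Also added: QL9-peptide-loaded Drosophila micro-vesicles bearing Ld, ICAM-1 and B7-1 / Schedule: binding step 1.5 h, 37 °C, antibody labelling 20 min, ice / Signal: flow cytometry, PE anti-B7-1 (FL2) versus Alexa647 anti-CD8 (FL8), PFA-fixed / Evaluation: percent CD8+ FL2 mean versus row control / Benchmarks: naked versus QL9-loaded vesicles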", "units": {"double positive events": "%"}}
{"smiles": "CO/N=C/c1ccc(N2CCN(C(=O)c3cccc(Cl)c3)CC2)c([N+](=O)[O-])c1", "double positive events": 24.8, "response (vesicle binding)": "143% (inactive)"}
{"smiles": "CN(CC(=O)NCCc1ccc(S(N)(=O)=O)cc1)CC(=O)Nc1ccc(Cl)cc1", "double positive events": 39.4, "response (vesicle binding)": "1090% (inactive)"}
{"smiles": "COc1ccc(CN(C)C(=S)Nc2ccc(Cl)cc2Cl)cc1", "double positive events": 9.4, "response (vesicle binding)": "367% (inactive)"}
{"smiles": "NC(=O)Nc1ccccc1C(=O)NCCc1ccccc1", "double positive events": 0, "response (vesicle binding)": "0% (active)"}
{"smiles": "CCSc1nnc(SCC(=O)NNC(=O)c2ccccc2F)s1", "double positive events": 59.2, "response (vesicle binding)": "194% (inactive)"}
{"smiles": "O=C(Nc1ccc(N2CCCCC2)cc1)c1cc(S(=O)(=O)N2CCOCC2)ccc1F", "double positive events": 40.6, "response (vesicle binding)": "316% (inactive)"}
{"smiles": "CCc1ccccc1NC(=O)[C@@H]1CCC(=O)N1C1OC(=O)c2c1ccc(OC)c2OC", "note": "(stereo partly specified)", "double positive events": 15.9, "response (vesicle binding)": "194% (inactive)"}
{"smiles": "Nn1c(SCC(=O)Nc2nccs2)nncc1=O", "double positive events": 30.5, "response (vesicle binding)": "224% (inactive)"}
{"smiles": "COc1ccc(CCNC(=O)CN(c2ccccc2)S(C)(=O)=O)cc1OC", "double positive events": 42.8, "response (vesicle binding)": "345% (inactive)"}
{"smiles": "COc1ccc(C(=O)NCc2ccc(C)cc2)cc1S(=O)(=O)N1CCCC1", "double positive events": 47.1, "response (vesicle binding)": "276% (inactive)"}
{"smiles": "Cc1oc2c(F)c(F)c(F)c(F)c2c1S(=O)(=O)Nc1cccc(C(F)(F)F)c1", "double positive events": 13.2, "response (vesicle binding)": "170% (inactive)"}
{"smiles": "O=C1C=C(NCCNc2c(F)c(F)c(CO)c(F)c2F)CCC1", "double positive events": 42.6, "response (vesicle binding)": "169% (inactive)"}
{"smiles": "O=C(O)c1[nH]c2ccccc2c1C(c1cccc(O)c1)c1c(C(=O)O)[nH]c2ccccc12", "double positive events": 36.2, "response (vesicle binding)": "361% (inactive)"}
{"smiles": "Cc1cc(Br)ccc1NC(=O)CN(C)C(=O)CN1C(=O)NC2(CCCC2)C1=O", "double positive events": 8.3, "response (vesicle binding)": "215% (inactive)"}
{"smiles": "COP1(=O)C[C@@H](O)[C@@H](O)[C@@H](COCc2ccccc2)O1", "note": "(stereo partly specified)", "double positive events": 21.9, "response (vesicle binding)": "504% (inactive)"}
{"smiles": "Cc1sc2ncnc(N3CCC(C(=O)NNC(=O)c4ccc(F)cc4)CC3)c2c1C", "double positive events": 64.9, "response (vesicle binding)": "227% (inactive)"}
{"smiles": "CCOc1ccc(S(=O)(=O)NCc2ccc3c(c2)OCO3)cc1C", "double positive events": 23.9, "response (vesicle binding)": "381% (inactive)"}
{"smiles": "CCOC(=O)C(=CNNc1ccsc1C(=O)OC)C(=O)OCC", "double positive events": 17.6, "response (vesicle binding)": "541% (inactive)"}
{"smiles": "CC(=O)c1ccc(N2CCN(CC(=O)Nc3ccccc3N3CCOCC3)CC2)cc1", "double positive events": 42.5, "response (vesicle binding)": "203% (inactive)"}
{"smiles": "COc1ccccc1C(=O)NC(CCSC)C(=O)NNC(=O)c1csc(N2CCOCC2)n1", "note": "(stereo unspecified)", "double positive events": 27.1, "response (vesicle binding)": "242% (inactive)"}
{"smiles": "CC(=O)NC(C(=O)NCC(N)=O)C(C)C", "note": "(stereo unspecified) (Ac-[ξV]-Gly-NH2)", "double positive events": 32.4, "response (vesicle binding)": "396% (inactive)"}
{"smiles": "O=C(c1ccc2c(c1)OCO2)N1CCN(C(=O)c2ccco2)CC1", "double positive events": 35.9, "response (vesicle binding)": "148% (inactive)"}
{"smiles": "Cc1c(NC(=S)NC(=O)CCc2ccccc2)c(=O)n(-c2ccccc2)n1C", "double positive events": 1.1, "response (vesicle binding)": "17.6% (active)"}
{"smiles": "CN1C(=O)/C(=C/C=C2\\SCCN2C)OC1=S", "double positive events": 25.3, "response (vesicle binding)": "177% (inactive)"}
{"smiles": "O=C1CC(Sc2ncn[nH]2)C(=O)N1c1ccccc1", "note": "(stereo unspecified)", "double positive events": 46.5, "response (vesicle binding)": "391% (inactive)"}
{"smiles": "CCOC(=O)C1CCN(C(=O)C2(NC(=O)Nc3cccc(F)c3)CCCCC2)CC1", "double positive events": 36.4, "response (vesicle binding)": "360% (inactive)"}
{"smiles": "O=C(c1ccccc1)c1ccc2nc(N3CCCCC3)c3nncn3c2c1", "double positive events": 4.3, "response (vesicle binding)": "87.7% (inactive)"}
{"smiles": "Cc1ccc(S(=O)(=O)NCCC(=O)NC2CCN(Cc3ccccc3)CC2)cc1", "double positive events": 42.6, "response (vesicle binding)": "256% (inactive)"}
{"smiles": "CCOC(=O)N1CCN(S(=O)(=O)c2ccc3c(c2)C(C)C(=O)N3)CC1", "note": "(stereo unspecified)", "double positive events": 29.9, "response (vesicle binding)": "289% (inactive)"}
{"smiles": "Cc1c(Cl)cccc1NC(=S)NCC(O)c1ccccc1", "note": "(stereo unspecified)", "double positive events": 56.7, "response (vesicle binding)": "132% (inactive)"}
{"smiles": "Cc1ccccc1CN(c1ccc(C(=O)NCC2CCCO2)cc1)S(C)(=O)=O", "note": "(stereo unspecified)", "double positive events": 4.3, "response (vesicle binding)": "168% (inactive)"}
{"smiles": "CC(C)OP(=O)(OC(C)C)C(Nc1ccccc1)c1cccc([N+](=O)[O-])c1", "note": "(stereo unspecified)", "double positive events": 20.7, "response (vesicle binding)": "684% (inactive)"}
{"smiles": "CC(=O)N1CCc2cc(S(=O)(=O)NC3CCCCC3)ccc21", "double positive events": 27, "response (vesicle binding)": "222% (inactive)"}
{"smiles": "CC(=O)Nc1nc2c(s1)C(=O)NCC(C)(C)C2", "double positive events": 50.4, "response (vesicle binding)": "439% (inactive)"}
{"smiles": "CC1CC(C)(C)n2c(O)c(N=NC(N)=S)c3cccc1c32", "note": "(stereo unspecified)", "double positive events": 21.4, "response (vesicle binding)": "405% (inactive)"}
{"smiles": "COc1ccc(C(=O)CC(=O)C(=O)Nc2cc([N+](=O)[O-])ccc2OC)cc1", "double positive events": 13.4, "response (vesicle binding)": "256% (inactive)"}
{"smiles": "Cc1nn(CCOc2ccc(Br)cc2)c(C)c1[N+](=O)[O-]", "double positive events": 61.8, "response (vesicle binding)": "447% (inactive)"}
{"smiles": "Cc1c(OC(C)C(=O)NCC2CCC(C(=O)O)CC2)ccc2c1oc(=O)c1ccccc12", "note": "(stereo unspecified)", "double positive events": 55.9, "response (vesicle binding)": "184% (inactive)"}
{"smiles": "Cn1nnnc1NCc1ccc(Cl)c(Cl)c1", "double positive events": 43.7, "response (vesicle binding)": "445% (inactive)"}
{"smiles": "COc1ccc(C2c3[nH]c4ccccc4c3C[C@H]3C(=O)N(CC(C)C)CC(=O)N23)c(OC)c1", "note": "(stereo partly specified)", "double positive events": 23.9, "response (vesicle binding)": "1350% (inactive)"}
{"smiles": "COc1ccc(N2CC(C(=O)N[C@@H](C)C(=O)N3CCCCC3)CC2=O)cc1", "note": "(stereo partly specified)", "double positive events": 12.6, "response (vesicle binding)": "315% (inactive)"}
{"smiles": "CC1=C(C(=O)OC2CCCCC2)C(c2ccccc2F)NC(=O)N1", "note": "(stereo unspecified)", "double positive events": 33.6, "response (vesicle binding)": "167% (inactive)"}
{"smiles": "CC(=O)Nc1ccc(S(=O)(=O)Oc2ccc(Br)cc2C(=S)N2CCOCC2)cc1", "double positive events": 35.8, "response (vesicle binding)": "429% (inactive)"}
{"smiles": "COC(=O)c1ccc(C2NC(=O)NC(C)=C2C(=O)N(C)C)cc1", "note": "(stereo unspecified)", "double positive events": 31.3, "response (vesicle binding)": "393% (inactive)"}
{"smiles": "O=C(NCc1ccc2c(c1)OCO2)c1cc(F)c(F)cc1Cl", "double positive events": 11.4, "response (vesicle binding)": "338% (inactive)"}
{"smiles": "Cc1ccc(OCC(=O)Nc2ccc(C(=O)O)cc2NC(=O)COc2ccc(C)c(C)c2)cc1C", "double positive events": 35.6, "response (vesicle binding)": "196% (inactive)"}
{"smiles": "CC1(C)C[C@H]2C3=CCC4[C@@]5(C)CC[C@H](O)[C@](C)(CO)C5CC[C@@]4(C)[C@]3(C)C[C@@H](O)[C@@]2(CO)[C@@H](O)[C@@H]1O", "note": "(stereo partly specified)", "double positive events": 14.8, "response (vesicle binding)": "534% (inactive)"}
{"smiles": "CS(=O)(=O)N(CC(=O)Nc1ccc(F)cc1F)c1cccc([N+](=O)[O-])c1", "double positive events": 31.4, "response (vesicle binding)": "763% (inactive)"}
{"smiles": "CN1C(C(=O)NCC2CC2)CC2Cn3c(nc4ccccc43)C21", "note": "(stereo unspecified)", "double positive events": 12.7, "response (vesicle binding)": "473% (inactive)"}
{"smiles": "O=S(=O)(Nc1ccc(Cl)cn1)c1cnc(Cl)c(Br)c1", "double positive events": 15.2, "response (vesicle binding)": "0% (inactive)"}
{"smiles": "COC(=O)[C@@H]1CC(O)CN1C(=O)C12CC3CC(CC(C3)C1)C2", "note": "(stereo partly specified)", "double positive events": 52.2, "response (vesicle binding)": "228% (inactive)"}
{"smiles": "CN(c1ccccc1)S(=O)(=O)c1cccc(NC(=O)Cc2ccc(Cl)cc2)c1", "double positive events": 40.2, "response (vesicle binding)": "419% (inactive)"}
{"smiles": "Cc1cc(C)c(NC(=O)CSc2nc3ccncc3[nH]2)c(C)c1", "double positive events": 24.7, "response (vesicle binding)": "968% (inactive)"}
